Screening data from PubChem BioAssay.
Ec RNAP inh – blocks E. coli RNA polymerase transcription. P0A8V2. fluorescence transcription assay. inhibition, %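 (tested at 10 µM)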. hit rate 0.2% among 62,000. AID 559; in the data active = inhibition above about 20%;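 also: 0% = enzyme without compound and 100% = no enzyme blank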
HEK293 NFkB inh – inhibitors of the PMA/ionomycin-induced NF-kB reporter in HEK293 cells; inhibition, % at 3 µM; HEK-293 NF-kB luciferase reporter, luminescence; hit rate 0.21% among 62,000; AID 465;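 active = inhibition above the mean of all tested compounds plus 3 SD, cut at about 40% in these data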;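 also: 0% = stimulated DMSO wells and 100% = 10 µM reference inhibitor 5653914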
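System: NF-kB luciferase reporter HEK-293 cells | Replication: Single test | Control set: DMSO vs reference inhibitor | Evaluation: % inhibition | Schedule: 1 h pretreatment, 16 h stimulation, 37 °C | Probe or stimulus: PMA with ionomycin | Compound dosing: One dose, 3 µM | Detection: Luciferase luminescence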
AP ELISA ortho – orthogonal test for alternative complement pathway inhibitors; Human serum alternative complement pathway, LPS-coated ELISA, C3 deposition; tested in compound mixtures; inhibition, % at 5 µM; hit rate 0.08% among 62,000; AID 1235;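 active = inhibition above 30% in each of the two pooled mixtures holding the compound, so the lower value exceeds 30%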;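 also: 0% = serum in Mg-EGTA without compound and 100% = EDTA serum blank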
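Test system – human serum alternative complement pathway, C3 deposition on LPS-coated wells · Buffer or medium – diluted human serum in Mg2+-EGTA GVB++ · Compound dosing – 5 µM each compound, pools of ten, 50 µM per pool · Schedule – 1 h serum-compound exposure at 37 °C · Measured by – Anti-C3 ELISA, OD 450 nm · Read-out basis – percent inhibition of C3 deposition onto LPS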
DAT uptake mod – changed human dopamine transporter uptake under cocaine IC80. Q01959. B-score at 10 µM. hit rate 1.3% among 110,000. AID 449768. LLC-PK1 hDAT cells, [14C]-dopamine uptake with cocaine IC80; actives deviate in either direction;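 active = Z score or B-score, a plate-position-corrected score, falls beyond the plate's 99.7% confidence bounds, in either direction; inactive = both scores lie inside the 99.7% bounds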;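 also: scored against the spread of the other compound wells on the same plate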
D1 mod – allosterically modulates the human D1 dopamine receptor; HEK293 D1, CRE-luciferase, dopamine EC30 potentiation; actives deviate in either direction; P21728; B-score at 10 µM; hit rate 5.9% among 58,000; AID 641;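 active = luminescence count or its row- and column-corrected plate score outside the 99.7% band of the plate's sample wells, on either side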
D1 PAM confirm – D1 receptor (human) allosteric modulation, confirmed; shares compounds with D1 mod; HEK293 D1 CRE-luciferase, dopamine EC30 potentiation; hits give high values; luminescence at 10 µM; hit rate 88% among 2,200;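 active = luminescence in either of two replicates above the same-plate mean plus 3 SD of the low-dose dopamine control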
D1 ag no DA – activates D1 CRE-luciferase signal without dopamine present | shares compounds with D1 mod | HEK293 D1 CRE-luciferase, luminescence, no dopamine; hits give high values | luminescence at 10 µM | hit rate 0.8% among 1,900 | AID 646; in the data active = luminescence above about 3900
Isoprot counter – alters isoproterenol CRE-luciferase response in HEK293 cells. shares compounds with D1 mod. HEK293 D1 CRE-luciferase, isoproterenol EC30 counter-screen. calls only at 10 µM. hit rate 63% among 2,200. AID 647;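 active = luminescence in either replicate above plate mean of wells with a partly effective reference agonist dose plus 3 SD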;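 also: isoproterenol raises cAMP through native beta-adrenoceptor Gs so signal bypasses D1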
The depositor's hits bear a star; i = inactive; . = no result given; + = active, no number. This excerpt belongs to a sample that is enriched for hits.

SMILES | Ec RNAP inh | HEK293 NFkB inh | AP ELISA ortho | DAT uptake mod | D1 mod | D1 PAM confirm | D1 ag no DA | Isoprot counter
CCCn1c(N2CCN(CC(=O)c3c(C)n(C)c4ccccc34)CC2)nc2c1c(=O)[nH]c(=O)n2C | 1.2 | 13.7 | 10.1 | 2.81* | 4.43* | 12284* | 1832 | +
O=C1OCc2ccc(NC(=O)C3CCCCC3)cc21 | 2.8 | 6.6 | 12.8 | -0.552 | 7.51* | 7424 | 1748 | i
CCOC(=O)c1oc2cccc(O)c2c1C | . | . | . | 1.75 | . | . | . | .
CCOc1ccc(C(=O)Nc2nncs2)cc1OCC | 1.8 | -2.1 | -23.1 | -0.441 | 10.2* | 18420* | 1592 | +
C=CCn1c(SCC(=O)Nc2sc(C)c(C)c2C(=O)OCC)nnc1-c1sc(N)nc1C | 8.3 | 4.6 | -8.0 | -0.146 | 2.71* | 10116* | 1640 | i
CSc1oc(-c2ccco2)nc1S(=O)(=O)c1ccc(Br)cc1 | 2.4 | 6.2 | 14.4 | -0.453 | 3.99* | 15096* | 1696 | i
CCn1c(SCC(=O)Nc2ccccc2N2CCCCC2)nc2c1c(=O)n(C)c(=O)n2C | 8.4 | 8.7 | -3.4 | 0.0365 | 3.94* | 6828* | 1584 | i
N#Cc1c(-c2cccs2)cc(-c2cccnc2)nc1N | -17.9 | 6.6 | 3.9 | -0.0617 | 18.3* | 16780* | 1536 | +
C=CCC1CCCC(=O)N2CC[C@H](O)C12 (stereo partly specified) | . | . | . | -0.0736 | . | . | . | .
COc1ccc(CN(C2CCCC2)S(=O)(=O)c2ccc(-n3cnnn3)c(OC)c2)cc1OC | 2.3 | 12.1 | 8.3 | -0.463 | 6.15* | 9100* | 1536 | +
CCOC(=O)c1[nH]c2ccc(Cl)cc2c1NC(=O)c1nonc1C | . | . | . | 0.0418 | . | . | . | .
CC1(c2nnc(-c3ccncc3)o2)CC(c2ccccc2)=NO1 (stereo unspecified) | . | . | . | -0.658 | . | . | . | .
COc1ccc(S(=O)(=O)N2CCN(c3c(C)cccc3C)CC2)cc1OC | 3.2 | 12.0 | 15.0 | 0.266 | 0.352 | . | . | .
COc1ccccc1N1CCN(CCCNC(=O)Nc2ccccc2C)CC1 | -1.4 | 9.7 | 7.9 | -1.33 | . | . | . | .
O=c1oc2ccccc2c2c1ncn2C1CCCCC1 | -8.4 | 17.1 | 27.6 | 0.045 | 7.4* | 20596* | 1756 | +
OC1CCN(c2c3c(nc4cc(-c5cccc(F)c5)nn24)CCCC3)CC1 | 4.3 | 17.4 | -2.6 | 1.3 | 7.43* | 17644* | 1772 | +
COc1ccc(NC(=O)c2cc(-c3cccnc3)nc3ccc(C)cc23)cc1OC | . | . | . | -0.587 | . | . | . | .
COc1ccc(C2=NOC(C(=O)Nc3ccc(C)cc3)C2)cc1OC (stereo unspecified) | 5.6 | -2.4 | 3.0 | 0.719 | 20.8* | 20008* | 1748 | +
CCCOc1ccc(-c2nc(OCC)c3ccccc3n2)cc1 | . | . | . | 0.555 | . | . | . | .
CC(C)Cn1cnc2c(=O)oc3ccccc3c21 | . | . | . | -1.24 | . | . | . | .
Cc1cccn2c(=O)c3cc(C(=O)N4CCc5ccccc5C4)n(C)c3nc12 | -15.3 | 0.3 | 4.3 | . | -0.436 | . | . | .
CCOC(=O)CCCSc1nc2sc(C)c(C)c2c(=O)[nH]1 | -0.3 | 9.9 | 25.0 | 0.287 | 2.95* | 6744* | . | +
N#Cc1c(-c2cccs2)cc(-c2ccccn2)nc1N | . | 6.9 | -0.9 | 0.111 | 5.62* | 10756* | 1560 | +
COc1cccc(N2CCN(c3ccc(S(=O)(=O)N4CCCC4)cc3)CC2)c1 | . | . | . | -0.223 | . | . | . | .
Cn1c(Oc2ccccc2NCc2cccc(Br)c2)cc(=O)n(C)c1=O | . | . | . | 0.377 | . | . | . | .
SMILES | Ec RNAP inh | HEK293 NFkB inh | AP ELISA ortho | DAT uptake mod | D1 mod | D1 PAM confirm | D1 ag no DA | Isoprot counter
CCOC(=O)/C=C1\NC(C)(C)Cc2cc(OC)c(O)cc21 | -0.7 | 3.5 | 15.7 | -0.266 | 3.96* | 8420* | 1572 | i
CCOC(=O)c1[nH]c2ccccc2c1NC(=O)C(C)(C)C | 7.8 | 22.8 | 3.1 | -0.136 | 4.46* | 7700* | 1592 | i
CCN1C(=O)c2cccc3c(S(=O)(=O)Nc4ccccn4)ccc1c23 | 8.0 | 40.3* | -5.8 | -0.274 | 2.5* | 5724* | 1712 | i
CCOC(=O)c1oc2ccccc2c1CN1CCN(C(=O)c2ccccc2)CC1 | 6.0 | 17.0 | 9.1 | 2.8* | 6.95* | 17092* | 1488 | +
CC1(C)CC(=O)c2cnc(N)nc2C1 | . | . | . | 0.471 | . | . | . | .
N#Cc1c(-c2ccccc2)nc(N2CCCCCC2)[nH]c1=O | 3.6 | 1.8 | 2.4 | -0.0769 | 12.5* | 26112* | 1656 | +
Clc1ccccc1Cn1nnc2c(N3CCCC3)ncnc21 | . | 15.0 | . | 0.638 | 3.76* | 13096* | 1612 | i
O=S(=O)(c1ccccc1)c1nc(-c2ccco2)oc1N1CCCCCC1 | 1.0 | 18.7 | 7.8 | -0.0684 | 6.6* | 10268* | 1700 | i
COC(=O)COc1cccc2c(=O)n(CC(=O)NCCc3ccccc3)ccc12 | . | . | . | 0.526 | . | . | . | .
COc1ccc(-c2nc(C#N)c(N3CCOCC3)o2)cc1OC | -0.9 | 22.4 | 6.6 | 0.0236 | 3.2* | 11200* | 1596 | +
C/C(=C\C(=O)OCCCCCCCCC(=O)O)C[C@@H]1OC[C@H](C[C@@H]2O[C@H]2[C@@H](C)[C@H](C)O)[C@@H](O)[C@H]1O | . | . | . | -0.465 | . | . | . | .
CSc1nc(-c2ccccc2)nc2c1COC(C)(C)C2 | 7.0 | -2.7 | -5.8 | 0.0528 | 0.995 | . | . | .
O=c1ccc2c(o1)/C(=C/C=C(Cl)Cl)CCC2 | 0.9 | 5.3 | 11.7 | -1.9 | 1.87 | . | . | .
COc1ccc(CN(C#N)c2nc(SC)nc(N(C)C)n2)cc1 | . | . | . | 0.575 | 1.36 | . | . | .
CCc1ccc2oc(=O)cc(CN3CCC(C)CC3)c2c1 | -6.3 | 9.0 | -10.4 | 0.023 | 5.87* | 10276* | 1600 | +
N#Cc1c(-c2ccccc2Cl)cc(C2CC2)nc1N | 5.0 | . | . | -0.629 | 14.8* | 20296* | 1408 | +
CCCC1=C(C(=O)OCC)C(c2cc(Cl)cc(OC)c2OCc2ccccc2)NC(=O)N1 (stereo unspecified) | . | . | . | 0.0555 | . | . | . | .
COc1cc2c(cc1OC)/C(=C/C(=O)N1CCOCC1)NC(C)(C)C2 | 5.8 | 13.8 | 23.6 | 0.165 | 9.95* | 18680* | 1652 | +
COc1ccc(/C=N/n2c(N)nc3ccccc32)cc1OC | 5.4 | 16.3 | -16.7 | 0.0887 | 9.55* | 21348* | 1544 | +
Cc1nc(N)c2c(Cc3cccc4ccccc34)nn(C(C)(C)C)c2n1 | . | . | . | 0.00671 | . | . | . | .
COc1ccc(Nc2ncnc3c2cnn3Cc2ccccc2)cc1OC | 8.4 | 30.6 | 2.9 | 1.78 | 5.17* | 8056* | 1576 | +
O=C(Cc1ccccc1)NCC1COc2ccccc2O1 (stereo unspecified) | . | . | . | -0.000306 | . | . | . | .
c1ccc(-c2csc3ncn4nnnc4c23)cc1 | 6.0 | -0.3 | -1.5 | 0.797 | 10.9* | 12968* | 1552 | +
